This note sets out measurements from ChEMBL document CHEMBL1149569, “Aminopyrrolidineamide inhibitors of site-1 protease” (Bioorg Med Chem Lett, 2007).

In data set [1] the target is T1, Membrane-bound transcription factor site-1 protease (Homo sapiens, UniProt Q14703).
T1 sequence (Q14703 whole entry): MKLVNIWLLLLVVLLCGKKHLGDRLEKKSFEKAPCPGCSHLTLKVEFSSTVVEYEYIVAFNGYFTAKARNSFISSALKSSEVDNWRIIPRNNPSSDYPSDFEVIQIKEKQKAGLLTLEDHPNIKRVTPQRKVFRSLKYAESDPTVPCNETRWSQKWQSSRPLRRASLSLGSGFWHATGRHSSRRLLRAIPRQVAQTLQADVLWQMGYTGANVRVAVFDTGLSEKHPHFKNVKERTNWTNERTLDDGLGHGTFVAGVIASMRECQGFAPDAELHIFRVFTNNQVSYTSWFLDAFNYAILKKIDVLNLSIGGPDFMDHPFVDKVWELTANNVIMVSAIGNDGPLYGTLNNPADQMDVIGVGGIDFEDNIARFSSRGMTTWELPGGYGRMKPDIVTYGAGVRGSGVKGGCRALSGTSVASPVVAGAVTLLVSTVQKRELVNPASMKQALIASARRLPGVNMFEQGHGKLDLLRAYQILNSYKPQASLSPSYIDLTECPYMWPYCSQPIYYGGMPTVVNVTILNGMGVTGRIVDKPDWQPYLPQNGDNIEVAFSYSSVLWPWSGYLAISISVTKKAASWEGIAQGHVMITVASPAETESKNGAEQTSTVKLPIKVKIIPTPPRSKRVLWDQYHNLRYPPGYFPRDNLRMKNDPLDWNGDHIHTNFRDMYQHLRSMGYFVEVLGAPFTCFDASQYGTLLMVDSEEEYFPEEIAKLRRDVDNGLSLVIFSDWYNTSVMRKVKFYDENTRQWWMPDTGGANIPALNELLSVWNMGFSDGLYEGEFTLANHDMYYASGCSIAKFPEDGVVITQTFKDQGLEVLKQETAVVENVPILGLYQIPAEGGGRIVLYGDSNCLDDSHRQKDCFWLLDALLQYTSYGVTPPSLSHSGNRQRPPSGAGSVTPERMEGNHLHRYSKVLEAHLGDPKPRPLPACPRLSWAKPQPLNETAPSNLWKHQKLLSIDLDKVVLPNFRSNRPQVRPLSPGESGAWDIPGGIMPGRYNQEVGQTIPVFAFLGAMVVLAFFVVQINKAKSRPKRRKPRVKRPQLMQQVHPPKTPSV
The data set is described as follows: Inhibition of human S1P expressed in CHOK1 cells. Format: cell-based, CHO-K1.

Data set [2] deals with Urokinase-type plasminogen activator (Homo sapiens, UniProt P00749). The data set is described as follows: Inhibition of urokinase.
In another data set the target is Coagulation factor X (Homo sapiens, UniProt P00742). Description: Inhibition of factor 10a.
The subject of data set [3] is HepG2. The data set is described as follows: Inhibition of proteolytic processing of SREBP in HepG2 cells at 10 uM. Format: functional, cell-based. Particulars: Homo sapiens. The essentials: (§1)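 Hep-G2 human liver cells in culture were treated at 10 µM. SREBP proteolytic processing and nuclear translocation were then assessed.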
Data set [4] relates to HepG2. Description: Inhibition of nuclear translocation of SREBP in HepG2 cells at 10 uM. Format: functional, cell-based. The conditions noted are these: Homo sapiens. The essentials: as §1
Data set [5] has as its system Liver. Description: Reduction of HMG-CoA synthase expression in mouse liver. The format is functional, tissue-based.
In the next data set the test system is Hepatocyte. The data set is described as follows: Reduction of fatty acid synthase expression in mouse hepatocytes. Format: functional, cell-based.
Data set [6] has as its system Liver. Description: Reduction of fatty acid synthase expression in mouse liver. The format is functional, tissue-based.
For data set [7], the system named is HepG2. The data set is described as follows: Inhibition of cholesterol synthesis in HepG2 cells. The format is functional, cell-based. The conditions noted are these: Homo sapiens.
The test system of data set [8] is Liver. Description: Inhibition of cholesterol synthesis in rat liver. Format: functional, tissue-based.
Data set [9] relates to HepG2. Description: Inhibition of fatty acid synthesis in HepG2 cells at 10 uM. Particulars: Homo sapiens. The format is functional.
For data set [10], the system named is Liver. Description: Inhibition of fatty acid synthesis in rat liver at 10 uM. The format is functional.
The test system of data set [11] is HepG2. Description: Inhibition of LDL receptor gene expression in HepG2 cells. Format: functional, cell-based. The conditions noted are these: Homo sapiens.
Data set [12] deals with Low-density lipoprotein receptor (Homo sapiens) (UniProt P01130). Description: Inhibition of LDL receptor-mediated LDL internalization in HepG2 cells. The format is cell-based.
A short description of data set [13]: Plasma clearance in rat. The format is ADME, organism-based.
A short description of data set [14]: Oral bioavailability in rat. The format is ADME, organism-based. The conditions noted are these: in vivo.
Data set [15] has as its system Mus musculus. The data set is described as follows: Antilipogenic activity in CD1 mouse assessed as reduction of HMG-CoA synthase gene expression at 10 mg/kg, ip every 6 hrs for 24 hrs. Format: functional. Further details: scale not given: the % may be the effect or the level left. The conditions noted are these: route intraperitoneal. Summed up:
(§2)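 Male CD1 mice, n = 5 per group, given 10 or 30 mg/kg/dose intraperitoneally every 6 h for 24 h (acute 24 h efficacy). Hepatic HMG-CoA synthase, fatty acid synthase and LDL receptor gene expression were measured in liver tissue samples. Cholesterol and fatty acid synthetic pathway activity was measured in the animals.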

Data set [16] deals with Mus musculus. The data set is described as follows: Antilipogenic activity in CD1 mouse assessed as reduction of HMG-CoA synthase gene expression at 30 mg/kg, ip every 6 hrs for 24 hrs. Format: functional. Further details: scale not given: the % may be the effect or the level left. The conditions noted are these: route intraperitoneal. Summed up:
as §2

In data set [17] the test system is Mus musculus. Description: Antilipogenic activity in CD1 mouse assessed as reduction of fatty acid synthase gene expression at 10 mg/kg, ip every 6 hrs for 24 hrs. The format is functional. Further details: scale not given: the % may be the effect or the level left. Particulars: route intraperitoneal. Summed up: as §2
Data set [18] has as its system Mus musculus. The data set is described as follows: Antilipogenic activity in CD1 mouse assessed as reduction of fatty acid synthase gene expression at 30 mg/kg, ip every 6 hrs for 24 hrs. Further details: scale not given: the % may be the effect or the level left. The conditions noted are these: route intraperitoneal. The format is functional. The essentials: as §2

The test system of data set [19] is Mus musculus. Description: Antilipogenic activity in CD1 mouse assessed as inhibition of cholesterol synthetic pathway at 10 mg/kg, ip every 6 hrs for 24 hrs. The format is functional. Further details: scale not given: the % may be the effect or the level left. Particulars: route intraperitoneal. Summed up:
as §2

Data set [20] has as its system Mus musculus. The data set is described as follows: Antilipogenic activity in CD1 mouse assessed as inhibition of cholesterol synthetic pathway at 30 mg/kg, ip every 6 hrs for 24 hrs. Format: functional. Further details: scale not given: the % may be the effect or the level left. Particulars: route intraperitoneal. The essentials: as §2
Data set [21] has as its system Mus musculus. Description: Antilipogenic activity in CD1 mouse assessed as inhibition of fatty acid synthetic pathway at 10 mg/kg, ip every 6 hrs for 24 hrs. Format: functional. On the set-up: scale not given: the % may be the effect or the level left. The conditions noted are these: route intraperitoneal. The essentials:
as §2

The subject of data set [22] is Mus musculus. The data set is described as follows: Antilipogenic activity in CD1 mouse assessed as inhibition of fatty acid synthetic pathway at 30 mg/kg, ip every 6 hrs for 24 hrs. The format is functional. Further details: scale not given: the % may be the effect or the level left. Particulars: route intraperitoneal. Summed up: as §2
The test system of data set [23] is Mus musculus. The data set is described as follows: Antilipogenic activity in CD1 mouse assessed as reduction of LDL receptor gene expression at 30 mg/kg, ip every 6 hrs for 24 hrs. The format is functional. Further details: scale not given: the % may be the effect or the level left. Particulars: route intraperitoneal. Summed up: as §2
A further data set has as its system Hep-G2 (Homo sapiens). Description: Reduction of HMG-CoA synthase expression in human Hep-G2 cells.

Calls of active or inactive are those of the source. The calls are words filed in the database; no cut-off is given here.

Low-density lipoprotein receptor (Homo sapiens), sequence (P01130 whole entry): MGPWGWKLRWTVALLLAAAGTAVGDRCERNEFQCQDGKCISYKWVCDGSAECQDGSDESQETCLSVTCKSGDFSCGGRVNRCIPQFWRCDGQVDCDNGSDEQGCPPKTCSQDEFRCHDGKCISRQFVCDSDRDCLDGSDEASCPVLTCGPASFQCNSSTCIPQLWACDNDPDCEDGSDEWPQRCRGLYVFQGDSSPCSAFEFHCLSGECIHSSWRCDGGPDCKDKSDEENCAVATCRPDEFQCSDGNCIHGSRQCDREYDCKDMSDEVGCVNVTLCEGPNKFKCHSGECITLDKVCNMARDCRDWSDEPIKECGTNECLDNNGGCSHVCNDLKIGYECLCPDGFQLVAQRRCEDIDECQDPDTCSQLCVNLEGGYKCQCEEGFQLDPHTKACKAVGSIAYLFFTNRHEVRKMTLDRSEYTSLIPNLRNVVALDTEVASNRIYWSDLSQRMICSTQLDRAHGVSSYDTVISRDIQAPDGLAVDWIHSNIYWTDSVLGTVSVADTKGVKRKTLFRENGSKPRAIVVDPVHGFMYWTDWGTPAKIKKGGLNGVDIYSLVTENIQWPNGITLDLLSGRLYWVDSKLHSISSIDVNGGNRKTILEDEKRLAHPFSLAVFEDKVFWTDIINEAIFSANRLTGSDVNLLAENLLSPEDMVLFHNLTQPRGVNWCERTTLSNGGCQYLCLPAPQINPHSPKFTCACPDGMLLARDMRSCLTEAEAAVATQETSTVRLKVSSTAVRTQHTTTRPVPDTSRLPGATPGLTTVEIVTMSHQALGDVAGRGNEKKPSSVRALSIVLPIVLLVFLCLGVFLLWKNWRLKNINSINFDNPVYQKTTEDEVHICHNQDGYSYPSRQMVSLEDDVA
Coagulation factor X, sequence (P00742 41-179 limits assumed): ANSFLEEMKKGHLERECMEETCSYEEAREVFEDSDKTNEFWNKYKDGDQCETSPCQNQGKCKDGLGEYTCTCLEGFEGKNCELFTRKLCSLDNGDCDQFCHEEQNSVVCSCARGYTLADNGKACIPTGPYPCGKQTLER
Coagulation factor X, sequence (P00742 235-488 limits assumed): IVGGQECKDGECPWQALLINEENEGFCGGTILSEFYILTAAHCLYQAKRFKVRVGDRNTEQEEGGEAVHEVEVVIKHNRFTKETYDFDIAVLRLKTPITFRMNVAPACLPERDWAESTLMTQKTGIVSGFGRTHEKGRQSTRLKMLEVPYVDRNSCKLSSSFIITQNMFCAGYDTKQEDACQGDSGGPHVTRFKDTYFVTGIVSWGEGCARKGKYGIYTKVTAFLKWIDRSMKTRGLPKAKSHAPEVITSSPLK

The IC50 is the point on the concentration scale where inhibition reaches its midpoint. In turn, `CCN(CC)Cc1ccc(C(=O)N(CCc2ccc(Cl)cc2)C2CCNC2)cc1` (centres undefined) showed an IC50 in [1] of 3700 nM.
Still for that read-out and setting: the same measure for `Cc1ccccc1C1CCCN(Cc2ccc(C(=O)N(CCc3ccccc3Cl)C3CCNC3)cc2)C1` (centres undefined): 8 nM; for `COc1ccccc1CCN(C(=O)c1ccc(CN2CC3CCCC2C3)cc1)C1CCNC1` (centres undefined): 29 nM; for `CC(C)Oc1ccc(C(=O)N(CCc2ccccc2Cl)C2CCN(C)C2)cc1` (centres undefined): greater than 30000 nM.
Turning to `CCN(CC)Cc1ccc(C(=O)N(CCc2ccccc2Cl)C2CCNC2)cc1` (centres undefined), inhibition in data set [1] was half-maximal at 840 nM (IC50).
Same read-out and setting: the same measure for `CCN(CC)Cc1ccc(C(=O)N(CCc2ccccc2OC)C2CCNC2)cc1` (centres undefined): 540 nM; for `COc1ccccc1CCN(C(=O)c1ccc(CN2CCCC(c3ccccc3C)C2)cc1)C1CCNC1` (centres undefined): 37 nM; for `CC(C)Oc1ccc(C(=O)N(CCc2ccccc2Cl)C2CCNC2)cc1` (centres undefined): 1400 nM.
Same read-out and setting: the same measure for `CC(C)Oc1ccc(C(=O)N(CCc2ccccc2Cl)C2CNC2)cc1`: greater than 30000 nM.
The same measure, in the same setting: in the case of `COc1ccccc1CCN(C(=O)c1ccc(CN2CC3CCC2C3)cc1)C1CCNC1` (centres undefined) it was 95 nM; in that of `CC(C)Oc1ccc(C(=O)N(CCc2ccccc2Cl)C2CCSC2)cc1` (centres undefined), greater than 30000 nM; in that of `CC(C)Oc1ccc(C(=O)N(CCc2ccccc2F)C2CCNC2)cc1` (centres undefined), 9000 nM.
Take `CC(C)Oc1ccc(C(=O)N(CCc2ccccc2Cl)C2CCN(C=O)C2)cc1` (centres undefined): the concentration for half-maximal inhibition (IC50) in data set [1] was greater than 30000 nM.
The same measure, in the same setting: the same measure for `COC[C@@H]1CCCN1Cc1ccc(C(=O)N(CCc2ccccc2OC)C2CCNC2)cc1` (some centres undefined): 140 nM.
One may read the EC50 as the concentration at which the effect is half-maximal. One may read the inhibition as the share of the control response that was lost under treatment. What is called clearance is a measure of how efficiently the substance is removed, as volume per time. Broadly, the bioavailability is dose-corrected exposure relative to a reference, in per cent. As for `CCN(CC)Cc1ccc(C(=O)N(CCc2ccccc2OC)[C@@H]2CCNC2)cc1`, the results for the half-inhibitory concentration (IC50) (in data set [1]; in data set [2]; on Coagulation factor X) were 170 nM, 50000 nM and 100000 nM, respectively. In addition, the result (with HepG2 [3]; in the data set with HepG2 [4]; with HepG2 [11]; in data set [12]) was Active. The EC50 is 300 nM in the data set on Liver [5]; 2000 nM in the data set on Hepatocyte; 2000 nM in the data set on Liver [6]; 600 nM in the data set with HepG2 [7]; 600 nM in the data set on Liver [8]; 300 nM in the data set with Hep-G2 (Homo sapiens). In addition, the inhibition at 10 µM in the data set on HepG2 [9] and in the data set with Liver [10] was 43% throughout. Further, the clearance in data set [13] was 75 mL/min/kg. This compound also showed a bioavailability in data set [14] of 5%. Moreover, the Activity with Mus musculus [15] is greater than 80%; in the data set with Mus musculus [16] it was greater than 80%; with Mus musculus [17], 50%; in the data set with Mus musculus [18], 75%; in the data set on Mus musculus [19] it was 50%; in the data set with Mus musculus [20], 80%. Besides, the Activity is 50% in the data set with Mus musculus [21], 80% in the data set with Mus musculus [22] and 35% in the data set on Mus musculus [23].
`COc1ccccc1CCN(C(=O)c1ccc(CN2CCCC(C(N)=O)C2)cc1)C1CCNC1` (centres undefined) came in with an IC50 in data set [1] of 160 nM.
On the same count and under the same terms, in the case of `CCN(CC)Cc1ccc(C(=O)N(CCc2ccccc2C)C2CCNC2)cc1` (centres undefined) it was 1600 nM; in that of `CCN(CC)Cc1ccc(C(=O)N(CCc2ccccc2OC)[C@H]2CCNC2)cc1`, 970 nM; in that of `CC(C)Oc1ccc(C(=O)N(CCc2cccc(Cl)c2)C2CCNC2)cc1` (centres undefined), 9600 nM.
The compound `CC(C)Oc1ccc(C(=O)N(Cc2ccccc2Cl)C2CCNC2)cc1` (centres undefined) had an IC50 in [1] greater than 5000 nM.
Same read-out and setting: the same measure for `COc1ccccc1CCN(C(=O)c1ccc(CN2CCCCC2)cc1)C1CCNC1` (centres undefined): 250 nM; for `COc1ccccc1CCN(C(=O)c1ccc(OCc2ccccc2)cc1)C1CCNC1` (centres undefined): 310 nM; for `COc1ccccc1CCN(C(=O)c1ccc(CN[C@H]2CCCC[C@@H]2O)cc1)C1CCNC1` (some centres undefined): 100 nM.
Regarding `CC(C)Oc1ccc(C(=O)N(CCc2ccccc2Cl)C2CCCNC2)cc1` (centres undefined), in [1], the IC50 was greater than 30000 nM.
With `CCN(CC)Cc1ccc(C(=O)N(CCc2c(Cl)cccc2Cl)C2CCNC2)cc1` (centres undefined), 430 nM corresponded to half-maximal inhibition in data set [1] (IC50).
Same read-out and setting: in the case of `O=C(c1ccc(OCc2ccccc2)cc1)N(CCc1cccc(Cl)c1)C1CCNC1` (centres undefined) it was 510 nM.
Take `O=C(c1ccc(OCc2ccccc2)cc1)N(CCc1ccccc1Cl)C1CCNC1` (centres undefined): inhibition in data set [1] was half-maximal at 590 nM (IC50).
In the case of `O=C(c1ccc(CN2CCCCC2)cc1)N(CCc1ccccc1Cl)C1CCOC1` (centres undefined), in data set [1], the IC50 was greater than 30000 nM.
The same measure, in the same setting: in the case of `CCOc1ccccc1CCN(C(=O)c1ccc(CN(CC)CC)cc1)C1CCNC1` (centres undefined) it was 16000 nM.
